Measured values from ChEMBL document CHEMBL4823270, “A first-in-class anticancer dual HDAC2/FAK inhibitors bearing hydroxamates/benzamides capped by pyridinyl-1,2,4-triazoles” (Eur J Med Chem, 2021).

What was measured:
Histone deacetylase 1 = Histone deacetylase 1 (Homo sapiens, UniProt Q13547); assay: Inhibition of human full-length recombinant HDAC1 preincubated for 5 mins followed by HDAC substrate addition and further incubated for 45 mins by fluorescence microplate reader assay
KG-1 = assay: Growth inhibition of human KG-1 cells at 10 uM incubated for 24 hrs by MTT assay relative to control; format: functional; details: KG-1, 24 h
Summary of the method: (§1)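 Cells seeded at 1 × 10^4 per well, cultured overnight, then exposed to 10 μM compound or DMSO (negative control) for 24 h. After a PBS wash, MTT (2 mg/ml) was added for 4 h at 37°C and formazan dissolved in DMSO. OD read at 570 nm. Growth inhibition = 1 − (OD treated/OD control); at least three independent experiments.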

K562 = assay: Growth inhibition of human K562 cells at 10 uM incubated for 24 hrs by MTT assay relative to control; format: functional; details: read-out: GI; summary of the method: as §1
HCT-116 = assay: Growth inhibition of human HCT-116 cells at 10 uM incubated for 24 hrs by MTT assay relative to control; format: functional; details: read-out: GI; summary of the method: as §1
Histone deacetylase 3 = Histone deacetylase 3 (Homo sapiens, UniProt O15379); assay: Inhibition of human full-length recombinant HDAC3 preincubated for 5 mins followed by HDAC substrate addition and further incubated for 45 mins by fluorescence microplate reader assay
Chain of Histone deacetylase 3 (O15379 whole entry): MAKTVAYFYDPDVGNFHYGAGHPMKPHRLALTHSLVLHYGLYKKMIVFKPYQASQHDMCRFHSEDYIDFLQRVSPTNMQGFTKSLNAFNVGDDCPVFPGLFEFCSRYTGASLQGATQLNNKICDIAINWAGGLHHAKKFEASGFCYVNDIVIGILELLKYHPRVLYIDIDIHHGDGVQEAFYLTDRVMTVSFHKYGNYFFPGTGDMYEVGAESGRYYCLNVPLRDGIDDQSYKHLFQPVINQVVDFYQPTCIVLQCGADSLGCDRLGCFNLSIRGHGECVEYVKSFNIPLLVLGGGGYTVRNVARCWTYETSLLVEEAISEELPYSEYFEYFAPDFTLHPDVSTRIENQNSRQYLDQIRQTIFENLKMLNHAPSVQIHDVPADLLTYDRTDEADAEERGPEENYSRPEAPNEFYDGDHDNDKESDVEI

A498 [1] = assay: Antiproliferative activity against human A498 cells assessed as cell growth inhibition incubated for 24 hrs by MTT assay; format: functional, cell-based; details: A498, 24 h
A498 [2] = assay: Growth inhibition of human A498 cells at 10 uM incubated for 24 hrs by MTT assay relative to control; format: functional; details: read-out: GI; summary of the method: as §1
Histone deacetylase 8 = biological target: T1, Histone deacetylase 8 (Homo sapiens, UniProt Q9BY41); assay: Inhibition of human full-length recombinant C-terminal His-tagged HDAC8 expressed in baculovirus infected Sf9 insect cells preincubated for 5 mins followed by HDAC substrate addition and further incubated for 45 mins by fluorescence microplate reader assay
T1 sequence (Q9BY41 whole entry): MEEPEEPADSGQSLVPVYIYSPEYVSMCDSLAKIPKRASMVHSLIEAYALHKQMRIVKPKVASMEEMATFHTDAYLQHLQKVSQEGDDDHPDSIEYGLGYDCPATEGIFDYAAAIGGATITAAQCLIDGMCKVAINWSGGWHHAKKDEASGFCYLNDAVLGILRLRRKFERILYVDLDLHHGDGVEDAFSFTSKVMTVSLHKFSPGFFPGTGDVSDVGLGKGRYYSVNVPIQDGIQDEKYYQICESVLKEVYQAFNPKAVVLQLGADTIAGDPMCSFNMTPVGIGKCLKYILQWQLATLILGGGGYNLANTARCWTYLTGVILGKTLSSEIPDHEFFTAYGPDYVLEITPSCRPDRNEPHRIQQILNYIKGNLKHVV

Histone deacetylase 2 = Histone deacetylase 2 (Homo sapiens, UniProt Q92769); assay: Inhibition of human full-length recombinant HDAC2 preincubated for 5 mins followed by HDAC substrate addition and further incubated for 45 mins by fluorescence microplate reader assay
Chain of Histone deacetylase 2 (Q92769 whole entry): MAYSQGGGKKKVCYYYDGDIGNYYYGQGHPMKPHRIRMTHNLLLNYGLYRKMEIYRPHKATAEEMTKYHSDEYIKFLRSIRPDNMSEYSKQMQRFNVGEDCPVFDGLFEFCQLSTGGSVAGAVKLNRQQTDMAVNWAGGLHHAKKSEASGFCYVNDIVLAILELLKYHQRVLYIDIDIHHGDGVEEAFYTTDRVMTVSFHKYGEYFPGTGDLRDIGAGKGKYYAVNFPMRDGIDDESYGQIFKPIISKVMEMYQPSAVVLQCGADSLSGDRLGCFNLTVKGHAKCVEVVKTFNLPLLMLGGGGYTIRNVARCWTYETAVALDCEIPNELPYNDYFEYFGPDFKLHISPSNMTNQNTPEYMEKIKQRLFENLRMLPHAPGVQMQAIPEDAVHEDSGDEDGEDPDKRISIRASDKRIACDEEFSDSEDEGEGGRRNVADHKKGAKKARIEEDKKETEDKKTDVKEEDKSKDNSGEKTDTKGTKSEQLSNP

[3] = biological target: T2, Protein deacetylase HDAC6 (Homo sapiens, UniProt Q9UBN7); assay: Inhibition of human full-length recombinant HDAC6 preincubated for 5 mins followed by HDAC substrate addition and further incubated for 45 mins by fluorescence microplate reader assay
T2 sequence (Q9UBN7 whole entry): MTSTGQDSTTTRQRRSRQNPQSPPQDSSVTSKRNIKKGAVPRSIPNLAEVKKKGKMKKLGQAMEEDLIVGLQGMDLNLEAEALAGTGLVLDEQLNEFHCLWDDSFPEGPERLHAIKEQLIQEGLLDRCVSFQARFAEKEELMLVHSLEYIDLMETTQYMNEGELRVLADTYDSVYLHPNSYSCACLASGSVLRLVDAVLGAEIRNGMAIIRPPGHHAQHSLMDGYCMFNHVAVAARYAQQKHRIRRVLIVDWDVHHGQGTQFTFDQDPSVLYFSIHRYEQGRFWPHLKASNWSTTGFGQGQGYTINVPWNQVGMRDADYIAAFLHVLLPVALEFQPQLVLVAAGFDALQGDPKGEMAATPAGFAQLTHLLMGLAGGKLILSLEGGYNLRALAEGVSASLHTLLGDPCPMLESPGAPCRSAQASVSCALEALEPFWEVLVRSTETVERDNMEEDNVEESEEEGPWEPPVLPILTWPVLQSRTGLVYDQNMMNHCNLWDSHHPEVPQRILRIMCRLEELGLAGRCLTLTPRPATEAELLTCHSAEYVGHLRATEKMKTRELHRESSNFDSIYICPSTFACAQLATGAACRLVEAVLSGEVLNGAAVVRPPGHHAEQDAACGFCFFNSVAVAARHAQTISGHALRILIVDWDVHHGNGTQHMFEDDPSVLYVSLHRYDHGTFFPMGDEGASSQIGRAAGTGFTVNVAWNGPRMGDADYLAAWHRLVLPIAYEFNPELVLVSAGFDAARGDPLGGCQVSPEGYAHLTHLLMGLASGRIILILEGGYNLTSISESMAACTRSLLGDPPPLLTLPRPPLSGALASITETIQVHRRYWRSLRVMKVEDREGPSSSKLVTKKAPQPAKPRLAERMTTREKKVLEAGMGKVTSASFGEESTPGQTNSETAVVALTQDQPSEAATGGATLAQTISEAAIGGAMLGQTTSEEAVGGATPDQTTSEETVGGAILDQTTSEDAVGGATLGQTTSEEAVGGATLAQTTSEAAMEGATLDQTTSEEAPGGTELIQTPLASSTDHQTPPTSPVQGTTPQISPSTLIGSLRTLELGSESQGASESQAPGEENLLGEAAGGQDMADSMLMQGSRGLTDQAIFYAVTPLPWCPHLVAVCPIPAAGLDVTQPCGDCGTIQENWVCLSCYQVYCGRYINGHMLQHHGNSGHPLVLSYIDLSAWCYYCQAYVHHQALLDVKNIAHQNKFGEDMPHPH

CAKI-1 [4] = assay: Growth inhibition of human CAKI-1 cells at 10 uM incubated for 24 hrs by MTT assay relative to control; format: functional; details: read-out: GI; summary of the method: as §1
CAKI-1 [5] = assay: Antiproliferative activity against human CAKI-1 cells assessed as cell growth inhibition incubated for 24 hrs by MTT assay; format: functional, cell-based; details: CAKI-1, 24 h
HT-29 = assay: Growth inhibition of human HT-29 cells at 10 uM incubated for 24 hrs by MTT assay relative to control; format: functional; details: read-out: GI; summary of the method: as §1
Focal adhesion kinase 1 = Focal adhesion kinase 1 (Homo sapiens, UniProt Q05397); assay: Inhibition of FAK (unknown origin) by FRET-based Z'-Lyte assay
Chain of Focal adhesion kinase 1 (Q05397 whole entry): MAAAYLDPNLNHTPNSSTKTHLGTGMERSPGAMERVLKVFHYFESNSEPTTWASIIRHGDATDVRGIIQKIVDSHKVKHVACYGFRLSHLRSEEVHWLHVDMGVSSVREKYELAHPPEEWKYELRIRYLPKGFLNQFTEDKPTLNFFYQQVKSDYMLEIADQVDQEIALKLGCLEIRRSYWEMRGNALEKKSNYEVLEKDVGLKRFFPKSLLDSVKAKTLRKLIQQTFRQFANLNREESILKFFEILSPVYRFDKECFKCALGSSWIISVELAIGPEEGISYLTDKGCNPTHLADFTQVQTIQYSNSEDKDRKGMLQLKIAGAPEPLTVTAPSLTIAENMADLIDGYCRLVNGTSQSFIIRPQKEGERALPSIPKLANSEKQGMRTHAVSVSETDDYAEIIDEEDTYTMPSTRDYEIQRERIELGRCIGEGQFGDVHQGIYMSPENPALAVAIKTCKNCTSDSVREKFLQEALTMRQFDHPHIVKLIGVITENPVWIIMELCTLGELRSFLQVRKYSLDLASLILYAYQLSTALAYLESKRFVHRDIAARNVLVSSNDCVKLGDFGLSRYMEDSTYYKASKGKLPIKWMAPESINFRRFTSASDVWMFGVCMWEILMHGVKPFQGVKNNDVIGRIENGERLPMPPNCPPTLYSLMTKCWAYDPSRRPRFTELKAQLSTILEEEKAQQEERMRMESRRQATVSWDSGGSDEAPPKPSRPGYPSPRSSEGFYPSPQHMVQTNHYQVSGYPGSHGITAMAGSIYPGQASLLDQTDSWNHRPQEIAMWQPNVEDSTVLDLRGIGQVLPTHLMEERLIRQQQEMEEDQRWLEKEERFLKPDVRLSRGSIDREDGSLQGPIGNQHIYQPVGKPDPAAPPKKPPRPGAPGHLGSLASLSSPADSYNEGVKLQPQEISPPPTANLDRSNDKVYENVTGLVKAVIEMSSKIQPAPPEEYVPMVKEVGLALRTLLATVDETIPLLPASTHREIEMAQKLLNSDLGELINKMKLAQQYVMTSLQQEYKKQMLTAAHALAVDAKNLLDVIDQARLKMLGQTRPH
Summary of the method: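 Recombinant FAK kinase activity measured with the FRET-based Z'-LYTE format; the same platform was used for a kinase panel (FAK, FLT, FRK, IGF-1R, BTK). IC50 values determined.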

Chain of Histone deacetylase 1 (Q13547 whole entry): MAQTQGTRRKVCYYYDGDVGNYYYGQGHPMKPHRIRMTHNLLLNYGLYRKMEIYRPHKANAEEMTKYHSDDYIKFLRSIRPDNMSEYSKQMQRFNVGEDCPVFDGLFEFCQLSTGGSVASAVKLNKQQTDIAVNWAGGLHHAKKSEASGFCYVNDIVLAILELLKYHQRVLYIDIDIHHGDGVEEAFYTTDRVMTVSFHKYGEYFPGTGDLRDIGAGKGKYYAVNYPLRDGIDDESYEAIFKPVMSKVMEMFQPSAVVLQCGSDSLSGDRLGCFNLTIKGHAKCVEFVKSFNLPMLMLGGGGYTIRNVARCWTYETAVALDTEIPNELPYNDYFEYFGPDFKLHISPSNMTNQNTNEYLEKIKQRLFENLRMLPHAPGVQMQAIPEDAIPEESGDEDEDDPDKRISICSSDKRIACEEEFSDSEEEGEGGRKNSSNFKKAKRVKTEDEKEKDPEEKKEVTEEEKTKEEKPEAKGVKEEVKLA

| Compound | IC50 (Histone deacetylase 1) [µM] | inhibition in vitro at 10 µM (KG-1) [%] | inhibition of growth at 10 µM (K562) [%] | inhibition of growth at 10 µM (HCT-116) [%] | IC50 (Histone deacetylase 3) [µM] | IC50 (A498 [1]) [µM] | inhibition of growth at 10 µM (A498 [2]) [%] | IC50 (Histone deacetylase 8) [µM] | IC50 (Histone deacetylase 2) [µM] | IC50 [3] [µM] | inhibition of growth at 10 µM (CAKI-1 [4]) [%] | IC50 (CAKI-1 [5]) [µM] | inhibition of growth at 10 µM (HT-29) [%] | IC50 (Focal adhesion kinase 1) [nM] |
| --- | --- | --- | --- | --- | --- | --- | --- | --- | --- | --- | --- | --- | --- | --- |
| Cn1c(SCCCCCC(=O)Nc2ccccc2N)nnc1-c1ccncc1 | 40.2 | 63.1 | 44.9 | 54.4 | 84.1 | 13.4 | 45.3 | 7.28 | 14.4 | 14.2 | 50.8 | 9.87 | 71.4 | 57.1 |
| C=CCn1c(SCCCCCC(=O)O)nnc1-c1ccncc1 | 98.2 | 15.4 | 2.95 | 16.2 | 246 | 85.3 | 11.4 | > 300 | 10.1 | > 300 | 3.25 | 164 | 21.2 | 124 |
| CCn1c(SCCCCCC(=O)NO)nnc1-c1ccncc1 | 76.3 | 17.3 | 4.09 | 21.4 | > 300 | 149 | 5.26 | > 300 | 28.9 | 270 | 2.06 | 112 | 9.15 | 124 |
| C=CCn1c(SCc2ccc(C(=O)Nc3ccccc3N)cc2)nnc1-c1ccncc1 | 11.8 | 87.5 | 90.1 | 80.5 | 42.1 | 1.42 | 97.1 | 22.5 | 1.28 | 9.96 | 94.8 | 1.6 | 70.7 | 15.6 |
| O=C(NO)c1ccc(CSc2nnc(-c3ccncc3)n2-c2ccccc2)cc1 | 15 | 50.9 | 39.1 | 29.3 | 18 | 8.76 | 56.9 | 12.8 | 9.76 | 6.93 | 61.9 | 7.13 | 42.7 | 22.4 |
| Nc1ccccc1NC(=O)CCCCCSc1nnc(-c2ccncc2)n1-c1ccccc1 | 256 | 34.9 | 15.1 | 24.5 | > 300 | 342 | 4.67 | > 300 | 38.7 | 159 | 1.65 | 215 | 9.64 | 312 |
| Cn1c(SCc2ccc(C(=O)Nc3ccccc3N)cc2)nnc1-c1ccncc1 | 7.64 | 24.1 | 54.1 | 18 | 71.1 | 9.34 | 55.6 | 7.85 | 13 | 11 | 75.2 | 6.97 | 47.9 | 53.1 |
| C=CCn1c(SCc2ccc(C(=O)NO)cc2)nnc1-c1ccncc1 | 19.6 | 62 | 36.1 | 44.1 | 20.7 | 13.2 | 44.9 | 28.4 | 11.2 | 9.86 | 50.2 | 9.56 | 25.3 | 46.1 |
| Cn1c(SCCCCCC(=O)O)nnc1-c1ccncc1 | 8.93 | 55.9 | 18.2 | 20.1 | 84.6 | 12.3 | 45.3 | 12 | 7.36 | 78.4 | 34.7 | 16.5 | 34.2 | 50.3 |
